{"source": "ChEMBL document CHEMBL4813946", "about": "“Discovery of novel 4-azaaryl-N-phenylpyrimidin-2-amine derivatives as potent and selective FLT3 inhibitors for acute myeloid leukaemia with FLT3 mutations” (Eur J Med Chem, 2021)", "key": {"MV4-11 [1]": {"tested_on": "MV4-11", "assay": "Induction of apoptosis in human MV4-11 cells assessed as early apoptotic cells at 20 x GI50 concentration incubated for 48 hrs by annexin V-FITC and propidium iodide staining based flow cytometry (reference value: 1.08 %)", "type": "functional"}, "U-937 [2]": {"tested_on": "U-937", "assay": "Induction of apoptosis in human U937 cells assessed as viable cells at 10 x GI50 concentration incubated for 48 hrs by annexin V-FITC staining based flow cytometry (reference value: 86.25 %)", "type": "functional"}, "MV4-11 [3]": {"tested_on": "MV4-11", "assay": "Induction of apoptosis in human MV4-11 cells assessed as viable cells at 1 x GI50 concentration incubated for 48 hrs by annexin V-FITC and propidium iodide staining based flow cytometry (reference value: 91.87 %)", "type": "functional"}, "U-937 [4]": {"tested_on": "U-937", "assay": "Induction of apoptosis in human U937 cells assessed as early apoptotic cells at 1 x GI50 concentration incubated for 24 hrs by annexin V-FITC and propidium iodide staining based flow cytometry (Rvb =1.81 %)", "type": "functional"}, "[5]": {"target": "Receptor-type tyrosine-protein kinase FLT3 (Homo sapiens) (UniProt P36888)", "assay": "Inhibition of FLT3-mediated signalling pathway in human MV4-11 cells assessed as inhibition of S6RP phosphorylation upto 20 x GI50 concentration incubated for 6 hrs by western blot analysis", "type": "cell-based", "procedure,_shortened": "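Cells lysed in phosphate lysis buffer with protease inhibitors and protein quantified. Western blots probed phospho and total STAT5, AKT, ERK, S6RP and eIF4E, plus full-length and cleaved PARP and caspase-3, with β-actin as loading control. At least two independent experiments.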"}, "MV4-11 [6]": {"tested_on": "MV4-11", "assay": "Induction of apoptosis in human MV4-11 cells assessed as necrotic cells at 10 x GI50 concentration incubated for 48 hrs by annexin V-FITC and propidium iodide staining based flow cytometry (reference value: 0.45 %)", "type": "functional"}, "U-937 [7]": {"tested_on": "U-937", "assay": "Induction of apoptosis in human U937 cells assessed as viable cells at 1 x GI50 concentration incubated for 24 hrs by annexin V-FITC and propidium iodide staining based flow cytometry (reference value: 86.80 %)", "type": "functional"}, "U-937 [8]": {"tested_on": "U-937", "assay": "Induction of apoptosis in human U937 cells assessed as late apoptotic cells at 20 x GI50 concentration incubated for 24 hrs by annexin V-FITC and propidium iodide staining based flow cytometry (reference value: […] %)", "type": "functional"}, "U-937 [9]": {"tested_on": "U-937", "assay": "Induction of apoptosis in human U937 cells assessed as early apoptotic cells at 20 x GI50 concentration incubated for 48 hrs by annexin V-FITC staining based flow cytometry (reference value: 2.78 %)", "type": "functional"}, "[10]": {"assay": "Inhibition of FLT3 ITD-NPOS mutant (unknown origin) incubated for 120 mins by ADP-glo based luminescence assay", "set-up": "species or system Homo sapiens"}, "[11]": {"target": "T1, Receptor-type tyrosine-protein kinase FLT3 (Homo sapiens, UniProt P36888)", "T1 sequence (P36888 whole entry)": "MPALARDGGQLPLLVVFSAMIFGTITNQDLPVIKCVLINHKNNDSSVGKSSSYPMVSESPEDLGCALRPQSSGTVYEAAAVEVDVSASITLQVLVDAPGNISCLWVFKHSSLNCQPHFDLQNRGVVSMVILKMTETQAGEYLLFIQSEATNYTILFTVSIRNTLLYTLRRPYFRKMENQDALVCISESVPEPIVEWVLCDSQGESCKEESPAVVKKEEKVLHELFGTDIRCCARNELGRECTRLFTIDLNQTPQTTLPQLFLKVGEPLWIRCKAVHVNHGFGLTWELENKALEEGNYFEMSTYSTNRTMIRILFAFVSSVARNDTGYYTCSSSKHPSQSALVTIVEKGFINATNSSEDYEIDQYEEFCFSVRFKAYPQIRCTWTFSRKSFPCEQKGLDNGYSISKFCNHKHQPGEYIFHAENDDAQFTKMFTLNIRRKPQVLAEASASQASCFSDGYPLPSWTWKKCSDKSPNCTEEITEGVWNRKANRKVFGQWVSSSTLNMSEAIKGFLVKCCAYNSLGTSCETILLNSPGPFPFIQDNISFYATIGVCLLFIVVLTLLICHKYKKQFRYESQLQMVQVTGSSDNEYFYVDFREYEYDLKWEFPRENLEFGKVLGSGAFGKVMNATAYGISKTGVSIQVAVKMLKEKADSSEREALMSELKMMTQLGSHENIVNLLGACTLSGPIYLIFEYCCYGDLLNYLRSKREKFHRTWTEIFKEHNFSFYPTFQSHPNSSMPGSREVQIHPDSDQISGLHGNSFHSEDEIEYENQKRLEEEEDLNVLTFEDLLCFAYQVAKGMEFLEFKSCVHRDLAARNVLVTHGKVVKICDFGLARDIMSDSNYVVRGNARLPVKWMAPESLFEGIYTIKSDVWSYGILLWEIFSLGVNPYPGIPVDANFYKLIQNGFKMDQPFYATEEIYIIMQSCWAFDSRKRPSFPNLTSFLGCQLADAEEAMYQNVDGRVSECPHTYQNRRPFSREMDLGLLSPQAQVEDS", "assay": "Inhibition of wild type FLT3 (unknown origin) using Glu/Tyr peptide substrate incubated for 120 mins measured after 40 mins incubation under dark by ADP-glo based luminescence assay", "procedure,_shortened": "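In-house ADP-Glo assay with poly(Glu,Tyr) 4:1 substrate in 40 mM Tris pH 7.5, 20 mM MgCl2, 50 µM DTT, 0.1 mg/mL BSA. Kinase at 20 nM. ADP-Glo reagent 40 min in the dark, detection reagent 30–40 min, then luminescence. Ki was derived from IC50 by Cheng-Prusoff.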"}, "[12]": {"assay": "Antiproliferative activity against human MOLM-13 cells harboring FLT3-ITD mutant assessed as reduction in cell viability after 72 hrs by resazurin assay", "type": "functional", "conditions": "MOLM-13, 72 h", "procedure,_shortened": "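Cells seeded and pre-incubated 24 h at 37 °C, 5% CO2, then given a five-fold dilution series of compound (from 10 mM DMSO stock) in medium, in triplicate. Resazurin added after 72 h exposure, 4 h in dark at 37 °C. Fluorescence read at 570/585 nm, normalised to DMSO vehicle. GI50 by non-linear regression; mean ± SD of at least two replicates.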"}, "U-937 [13]": {"tested_on": "U-937", "assay": "Induction of apoptosis in human U937 cells assessed as necrotic cells at 1 x GI50 concentration incubated for 48 hrs by annexin V-FITC staining based flow cytometry (reference value: 1.16 %)", "type": "functional"}, "U-937 [14]": {"tested_on": "U-937", "assay": "Induction of apoptosis in human U937 cells assessed as viable cells at 20 x GI50 concentration incubated for 48 hrs by annexin V-FITC staining based flow cytometry (reference value: 86.25%)", "type": "functional"}, "MV4-11 [15]": {"tested_on": "MV4-11", "assay": "Induction of apoptosis in human MV4-11 cells assessed as late apoptotic cells at 5 x GI50 concentration incubated for 24 hrs by annexin V-FITC and propidium iodide staining based flow cytometry (reference value: 12.45 %)", "type": "functional"}, "MV4-11 [16]": {"tested_on": "MV4-11", "assay": "Induction of apoptosis in human MV4-11 cells assessed as viable cells at 20 x GI50 concentration incubated for 24 hrs by annexin V-FITC and propidium iodide staining based flow cytometry (reference value: 84.68 %)", "type": "functional"}, "U-937 [17]": {"tested_on": "U-937", "assay": "Induction of apoptosis in human U937 cells assessed as necrotic cells at 1 x GI50 concentration incubated for 24 hrs by annexin V-FITC and propidium iodide staining based flow cytometry (reference value: 1.10 %)", "type": "functional"}, "MV4-11 [18]": {"tested_on": "MV4-11", "assay": "Induction of apoptosis in human MV4-11 cells assessed as viable cells at 5 x GI50 concentration incubated for 48 hrs by annexin V-FITC and propidium iodide staining based flow cytometry (reference value: 91.87 %)", "type": "functional"}}, "note": "The source made the active and inactive calls. No cut-off for these calls is given here.", "data": [{"smiles": "CC(=O)N1CCN(c2ccc(Nc3nccc(-c4cn(C)c5ncccc45)n3)cc2)CC1", "values": [{"measurement": "Activity", "setting": "MV4-11 [1]", "value": 2.17, "unit": "%"}, {"measurement": "Activity", "setting": "U-937 [2]", "value": 83.36, "unit": "%"}, {"measurement": "Activity", "setting": "MV4-11 [3]", "value": 89.25, "unit": "%"}, {"measurement": "Activity", "setting": "U-937 [4]", "value": 2.41, "unit": "%"}, {"measurement": "inhibition", "setting": "[5]", "value": "Active"}, {"measurement": "Activity", "setting": "MV4-11 [6]", "value": 1.48, "unit": "%"}, {"measurement": "Activity", "setting": "U-937 [7]", "value": 88.19, "unit": "%"}, {"measurement": "Activity", "setting": "U-937 [8]", "value": 1.64, "unit": "%"}, {"measurement": "Activity", "setting": "U-937 [9]", "value": 3.44, "unit": "%"}, {"measurement": "Ki", "setting": "[10]", "value": 262, "unit": "nM"}, {"measurement": "Ki", "setting": "[11]", "value": 9, "unit": "nM"}, {"measurement": "GI50", "setting": "[12]", "value": 23, "unit": "nM"}, {"measurement": "Activity", "setting": "U-937 [13]", "value": 1.4, "unit": "%"}, {"measurement": "Activity", "setting": "U-937 [14]", "value": 80.33, "unit": "%"}, {"measurement": "Activity", "setting": "MV4-11 [15]", "value": 16.42, "unit": "%"}, {"measurement": "Activity", "setting": "MV4-11 [16]", "value": 73.52, "unit": "%"}, {"measurement": "Activity", "setting": "U-937 [17]", "value": 1.42, "unit": "%"}, {"measurement": "Activity", "setting": "MV4-11 [18]", "value": 86.83, "unit": "%"}]}]}
